According to ChEMBL document CHEMBL4049440, “First Dual Inhibitors of Steroid Sulfatase (STS) and 17β-Hydroxysteroid Dehydrogenase Type 1 (17β-HSD1): Designed Multiple Ligands as Novel Potential Therapeutics for Estrogen-Dependent Diseases” (J Med Chem, 2017):
Activity calls are given as the source filed them. The calls are words filed in the database; no cut-off is given here.

Key:
Steryl-sulfatase [1] = molecular target: T1, Steryl-sulfatase (Homo sapiens, UniProt P08842); assay: Inhibition of human placental microsomal STS assessed as formation of E1 preincubated for 30 mins followed by addition of E1S as substrate measured after 20 mins by ELISA
T1 sequence (P08842 whole entry): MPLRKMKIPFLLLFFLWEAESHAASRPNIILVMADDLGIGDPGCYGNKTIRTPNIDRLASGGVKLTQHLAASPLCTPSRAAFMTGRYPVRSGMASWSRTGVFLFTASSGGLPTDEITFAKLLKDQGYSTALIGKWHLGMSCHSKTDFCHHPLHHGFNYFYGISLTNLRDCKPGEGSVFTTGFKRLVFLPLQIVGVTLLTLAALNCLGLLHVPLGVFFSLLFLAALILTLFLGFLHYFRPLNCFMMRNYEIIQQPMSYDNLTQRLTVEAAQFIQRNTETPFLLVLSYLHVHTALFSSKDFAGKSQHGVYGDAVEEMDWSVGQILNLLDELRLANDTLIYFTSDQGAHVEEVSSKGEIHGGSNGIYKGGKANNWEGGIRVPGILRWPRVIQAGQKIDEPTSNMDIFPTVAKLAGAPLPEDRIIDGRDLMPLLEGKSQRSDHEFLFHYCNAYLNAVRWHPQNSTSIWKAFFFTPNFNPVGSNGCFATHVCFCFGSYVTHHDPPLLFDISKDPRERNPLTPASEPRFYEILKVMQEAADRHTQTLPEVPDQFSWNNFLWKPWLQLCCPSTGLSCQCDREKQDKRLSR
Summary of the method: (§1)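 Human placental STS incubated with estrone sulfate (E1S) as substrate in the presence of inhibitor; estrone (E1) formed was quantified by ELISA.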

[2] = molecular target: T2, 17-beta-hydroxysteroid dehydrogenase type 1 (Homo sapiens, UniProt P14061); assay: Inhibition of human placental cytosolic 17beta-HSD1 using [3H]-E1/E1 substrate and NADH after 10 mins by HPLC based radio-detection method
T2 sequence (P14061 whole entry): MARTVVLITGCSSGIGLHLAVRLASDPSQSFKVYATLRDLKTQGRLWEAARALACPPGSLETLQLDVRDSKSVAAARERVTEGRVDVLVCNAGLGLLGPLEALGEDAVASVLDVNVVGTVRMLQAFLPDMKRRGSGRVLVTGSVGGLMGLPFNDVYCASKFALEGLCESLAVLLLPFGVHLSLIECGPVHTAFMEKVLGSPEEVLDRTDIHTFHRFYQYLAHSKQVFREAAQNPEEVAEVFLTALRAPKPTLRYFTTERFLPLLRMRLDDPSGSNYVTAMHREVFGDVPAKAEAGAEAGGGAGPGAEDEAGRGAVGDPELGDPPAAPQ
Summary of the method: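 Cell-free assay with the cytosolic fraction of human placenta as the 17β-HSD1 source and radiolabeled E1 as substrate, with test compound present.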

[3] = Stability of the compound in Tris-HCl buffer at pH 7.2 after 30 mins; format: physicochemical; conditions: pH 7.2, 0.5 h
Summary of the method: (§2)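 Compound incubated in 20 mM Tris-HCl buffer, pH 7.2, at 37 °C for 30 min. Remaining parent compound was measured, with sulfamate cleavage to the phenolic OH product monitored.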

[4] = Selectivity factor, ratio of IC50 for human placental microsomal 17beta-HSD2 cells to IC50 for human placental cytosolic 17beta-HSD1
[5] = molecular target: T3, 17-beta-hydroxysteroid dehydrogenase type 2 (Homo sapiens, UniProt P37059); assay: Inhibition of human placental microsomal 17beta-HSD2 using [3H]-E2/E2 substrate and NAD+ after 20 mins by HPLC based radio-detection method
T3 sequence (P37059 whole entry): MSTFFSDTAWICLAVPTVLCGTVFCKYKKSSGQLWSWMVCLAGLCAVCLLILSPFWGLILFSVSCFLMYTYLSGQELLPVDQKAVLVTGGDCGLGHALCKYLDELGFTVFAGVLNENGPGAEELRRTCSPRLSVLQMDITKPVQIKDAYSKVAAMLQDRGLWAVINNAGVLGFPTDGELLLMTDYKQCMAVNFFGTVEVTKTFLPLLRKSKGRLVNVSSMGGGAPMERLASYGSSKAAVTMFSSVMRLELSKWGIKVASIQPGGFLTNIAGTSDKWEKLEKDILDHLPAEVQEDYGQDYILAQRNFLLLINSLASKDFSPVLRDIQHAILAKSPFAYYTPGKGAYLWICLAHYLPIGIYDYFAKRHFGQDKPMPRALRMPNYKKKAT

[6] = molecular target: T4, Steryl-sulfatase (Homo sapiens) (UniProt P08842); assay: Inhibition of human placental microsomal STS assessed as formation of E1 at 1 uM preincubated for 30 mins followed by addition of E1S as substrate measured after 20 mins by ELISA; summary of the method: as §1
T4 sequence (whole entry): T1 sequence (P08842 whole entry)

[7] = Drug degradation in Tris-HCl buffer assessed as formation of metabolite containing phenolic OH-group by measuring remaining parent compound levels at pH 7.2 after 30 mins; summary of the method: as §2
Steryl-sulfatase [8] = molecular target: T1, Steryl-sulfatase; assay: Inhibition of STS in human T47D cells preincubated for 1 hr followed by addition of [3H]-E1S/E1S as substrate measured after 24 hrs by HPLC based radio-detection method; format: cell-based
[9] = molecular target: T2, 17-beta-hydroxysteroid dehydrogenase type 1; assay: Inhibition of 17beta-HSD1 in human T47D cells preincubated for 1 hr followed by addition of [3H]-E1/E1 as substrate measured after 30 mins by HPLC based radio-detection method; format: cell-based
Steryl-sulfatase [10] = molecular target: T1, Steryl-sulfatase; assay: Irreversible inhibition of STS in human T47D cells preincubated for 2 hrs followed by compound washout and addition of [3H]-E1S/E1S as substrate measured after 24 hrs by HPLC based radio-detection method; format: cell-based
T47D [11] = assay: Antiproliferative activity against E1S/E1-stimulated human T47D cells assessed as reduction in cell viability measured after 7 days after MTT assay; format: functional, cell-based
[12] = molecular target: T4, Steryl-sulfatase (Homo sapiens); assay: Inhibition of STS in human T47D cells assessed as [3H]-E1S level at 400 nM after 48 hrs by HPLC based radio-detection method (reference value: 3.9%); format: cell-based; parameters: scale not given: the % may be the effect or the level left
[13] = molecular target: T5, 17-beta-hydroxysteroid dehydrogenase type 1 (Homo sapiens) (UniProt P14061); assay: Inhibition of 17beta-HSD1 in human T47D cells assessed as [3H]-E1 level at 400 nM after 48 hrs by HPLC based radio-detection method (reference value: 0.9%); format: cell-based; parameters: scale not given: the % may be the effect or the level left
T5 sequence (whole entry): T2 sequence (P14061 whole entry)

[14] = molecular target: T5, 17-beta-hydroxysteroid dehydrogenase type 1 (Homo sapiens); assay: Inhibition of 17beta-HSD1 in human T47D cells assessed as [3H]-E2 level at 400 nM after 48 hrs by HPLC based radio-detection method (reference value: 95.2%); format: cell-based; parameters: scale not given: the % may be the effect or the level left
T47D [15] = assay: Cytotoxicity against human T47D cells assessed as reduction in cell viability at 400 nM after 7 days by MTT assay; format: cell-based; conditions: 168 h, 0.4 µM
HEK293 = assay: Cytotoxicity against HEK293 cells assessed as reduction in cell viability at 0.1 to 1 uM after 48 hrs by MTT assay; format: cell-based; conditions: human, hek293, 48 h
T47D [16] = assay: Antiproliferative activity against E2-stimulated human T47D cells assessed as reduction in cell viability at 400 nM measured after 7 days after MTT assay; format: functional, cell-based
[17] = molecular target: T5, 17-beta-hydroxysteroid dehydrogenase type 1 (Homo sapiens); assay: Irreversible inhibition of 17beta-HSD1 in human T47D cells at 50 nM preincubated for 2 hrs followed by compound washout and addition of […] as substrate measured after 24 hrs by HPLC based radio-detection method; format: cell-based

Row | Structure (SMILES) | IC50 (Steryl-sulfatase [1]) [nM] | IC50 [2] [nM] | Stability [3] | Ratio IC50 [4] | IC50 [5] [nM] | inhibition [6] [%] | Stability [7] [%] | IC50 (Steryl-sulfatase [8]) [nM] | IC50 [9] [nM] | IC50 (Steryl-sulfatase [10]) [nM] | Activity (T47D [11]) | Activity [12] [%] | Activity [13] [%] | Activity [14] [%] | Activity (T47D [15]) | Activity (HEK293) | Activity (T47D [16]) | inhibition [17]
1 | Cc1cc(-c2ccc(C(=O)c3c(F)ccc(O)c3F)s2)ccc1OS(N)(=O)=O | 221 | 32.4 | Stable | 1 | 31.2 |  |  |  |  |  |  |  |  |  |  |  |  | 
2 | NS(=O)(=O)Oc1cccc(-c2ccc(C(=O)c3c(F)ccc(O)c3F)s2)c1 |  | 2.2 | Stable | 14.2 | 31.3 | < 10 |  |  |  |  |  |  |  |  |  |  |  | 
3 | NS(=O)(=O)Oc1ccc(-c2ccc(C(=O)c3c(F)ccc(O)c3F)s2)cc1 |  | 3.4 | Stable | 8.2 | 28 | < 10 |  |  |  |  |  |  |  |  |  |  |  | 
4 | NS(=O)(=O)Oc1cccc(-c2ccc(C(=O)c3c(F)ccc(O)c3F)s2)c1F | 123 | 7.1 | Stable | 2.5 | 17.4 |  |  |  |  |  |  |  |  |  |  |  |  | 
5 | NS(=O)(=O)Oc1ccc(-c2ccc(C(=O)c3c(F)ccc(O)c3F)s2)c(F)c1F | 105 | 2.7 |  | 8.6 | 23.2 |  | 28 |  |  |  |  |  |  |  |  |  |  | 
6 | Cc1cc(OS(N)(=O)=O)ccc1-c1ccc(C(=O)c2c(F)ccc(O)c2F)s1 | 35 | 43.5 | Stable | 0.9 | 40 |  |  |  |  |  |  |  |  |  |  |  |  | 
7 | NS(=O)(=O)Oc1ccc(-c2ccc(C(=O)c3c(F)ccc(O)c3F)s2)cc1Cl | 143 | 1.1 | Stable | 33 | 36.1 |  |  | 15.6 | 22.2 | 16.4 | Dose-dependent effect | 50 | 48.9 | 1.1 | Non-Toxic | Non-Toxic | inactive | inactive
